Test results as given in ChEMBL document CHEMBL1149312, “Non-nucleoside benzimidazole-based allosteric inhibitors of the hepatitis C virus NS5B polymerase: inhibition of subgenomic hepatitis C virus RNA replicons in Huh-7 cells” (J Med Chem, 2004).
Calls of active or inactive are those of the source. The rule behind the calls is not given here.

Key:
[1] = Distribution coefficient, log D at pH 7.2; type: physicochemical; details: octanol/water
In short: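 Shake-flask partitioning between octanol and 100 mM phosphate buffer, pH 7.2; reported as log D(oct/buffer).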

[2] = Inhibition of HCV NS5B polymerase; set-up: species or system Hepacivirus hominis
In short: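 N-terminally tagged full-length NS5B construct; IC50 values are the mean of duplicate measurements on two separate weighings.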

Hepatitis C virus [3] = test: Inhibition of subgenomic HCV RNA replication in Huh7 cells by cell-based replicon assay; type: functional, organism-based, Hepacivirus hominis; details: Huh-7
In short: (§1)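 Subgenomic HCV RNA replicon in Huh-7 cells. Replicon RNA was quantified by RT-PCR and normalized to cellular GAPDH mRNA. EC50 runs were done in duplicate on two separate weighings.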

Hepatitis C virus [4] = test: Inhibition of subgenomic HCV RNA replication in Huh7 cells at 74 uM by cell-based replicon assay; type: functional, Hepacivirus hominis; details: Huh-7; in short: as §1
[5] = Solubility in phosphate buffer at pH 7.2; type: physicochemical
In short: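 Solubility measured in phosphate buffer at pH 7.2.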

Enterovirus C = test: Inhibition of poliovirus RNA-dependent RNA polymerase at 200 to 250 uM
Bos taurus = organism: Bos taurus; test: Inhibition of calf thymus DNA-dependent RNA polymerase 2 at 200 to 250 uM
Hepatitis C virus [6] = test: Inhibition of subgenomic HCV RNA replication in Huh7 cells at 3.4 uM by cell-based replicon assay; type: functional, Hepacivirus hominis; details: Huh-7; in short: as §1
[7] = Cytotoxicity against Huh7 cells; type: cell-based; details: human, huh-7

| Compound | IC50 [2] | EC50 (Hepatitis C virus [3]) | inhibition (Enterovirus C) | Activity (Bos taurus) | further results |
| --- | --- | --- | --- | --- | --- |
| O=C(N[C@@H](Cc1c[nH]c2ccc(O)cc12)C(=O)O)c1ccc2c(c1)nc(-c1ccoc1)n2C1CCCCC1 | 0.05 µM | > 74 µM |  |  | logD [1]: 0.45; inhibition at 74 µM (Hepatitis C virus [4]): 37%; solubility [5]: > 850 µg/mL |
| Cc1nc([C@H](Cc2ccc(O)cc2)NC(=O)c2ccc3c(c2)nc(-c2ccoc2)n3C2CCCCC2)cs1 | 3.3 µM | 7.4 µM | < 50% | Active |  |
| O=C(N[C@@H](Cc1ccc(O)cc1)C(=O)Nc1cccnc1)c1ccc2c(c1)nc(-c1ccoc1)n2C1CCCCC1 | 3 µM | 6 µM |  |  |  |
| COC(=O)[C@H](Cc1c[nH]c2ccc(O)cc12)NC(=O)c1ccc2c(c1)nc(-c1ccoc1)n2C1CCCCC1 | 0.38 µM |  |  |  | inhibition at 3.4 µM (Hepatitis C virus [6]): 30%; Activity [7]: Toxic |
| COc1ccc(CCNC(=O)c2ccc3c(c2)nc(-c2ccccn2)n3C2CCCCC2)cc1OC | 12 µM |  |  |  |  |
| CN(C)CCNC(=O)[C@H](Cc1ccc(O)cc1)NC(=O)c1ccc2c(c1)nc(-c1ccoc1)n2C1CCCCC1 | 2.1 µM |  |  |  |  |
| O=C(N[C@@H](Cc1ccc(O)cc1)c1cscn1)c1ccc2c(c1)nc(-c1ccoc1)n2C1CCCCC1 | 6.6 µM | 4.3 µM | < 50% | Active |  |
| Cn1cc(C[C@H](NC(=O)c2ccc3c(c2)nc(-c2ccoc2)n3C2CCCCC2)c2csc(N)n2)c2cc(O)ccc21 | 0.9 µM | 3.4 µM | < 50% | Active |  |
| Cc1nc([C@H](Cc2c[nH]c3ccc(O)cc23)NC(=O)c2ccc3c(c2)nc(-c2ccoc2)n3C2CCCCC2)cs1 | 0.3 µM | 2.4 µM | < 50% | Active | logD [1]: 4.6; solubility [5]: < 0.1 µg/mL |
| CN(C)CCCNC(=O)[C@H](Cc1ccc(O)cc1)NC(=O)c1ccc2c(c1)nc(-c1ccoc1)n2C1CCCCC1 | 1.9 µM |  |  |  |  |
| O=C(N[C@@H](Cc1ccc(O)cc1)C(=O)N1CCOCC1)c1ccc2c(c1)nc(-c1ccoc1)n2C1CCCCC1 | 9.5 µM |  |  |  |  |
| Nc1nc([C@H](Cc2ccc(O)cc2)NC(=O)c2ccc3c(c2)nc(-c2ccoc2)n3C2CCCCC2)cs1 | 1.3 µM |  | < 50% | Active |  |
| NC(=O)[C@H](Cc1c[nH]c2ccc(O)cc12)NC(=O)c1ccc2c(c1)nc(-c1ccoc1)n2C1CCCCC1 | 0.22 µM | 8 µM |  |  |  |
| CNc1nc([C@H](Cc2ccc(O)cc2)NC(=O)c2ccc3c(c2)nc(-c2ccoc2)n3C2CCCCC2)cs1 | 2.8 µM | 7.1 µM | < 50% | Active |  |
| O=C(N[C@@H](Cc1ccc(O)cc1)C(=O)NCc1ccncc1)c1ccc2c(c1)nc(-c1ccoc1)n2C1CCCCC1 | 3.7 µM | > 9 µM |  |  |  |
| O=C(O)COc1ccc2[nH]cc(C[C@H](NC(=O)c3ccc4c(c3)nc(-c3ccoc3)n4C3CCCCC3)C(=O)O)c2c1 | 0.027 µM | 64 µM |  |  | logD [1]: -1.6; solubility [5]: > 850 µg/mL |
| CC(=O)Nc1nc([C@H](Cc2c[nH]c3ccc(O)cc23)NC(=O)c2ccc3c(c2)nc(-c2ccoc2)n3C2CCCCC2)cs1 | 0.55 µM | 5.8 µM | < 50% | Active |  |

| Compound | IC50 [2] | EC50 (Hepatitis C virus [3]) | inhibition (Enterovirus C) | Activity (Bos taurus) | further results |
| --- | --- | --- | --- | --- | --- |
| CN(C)c1nc([C@H](Cc2ccc(O)cc2)NC(=O)c2ccc3c(c2)nc(-c2ccoc2)n3C2CCCCC2)cs1 | 5.1 µM | 8.3 µM | < 50% | Active |  |
| O=C(N[C@@H](Cc1ccc(O)cc1)C(=O)NCc1cccnc1)c1ccc2c(c1)nc(-c1ccoc1)n2C1CCCCC1 | 2.6 µM | 16 µM |  |  |  |
| O=C(N[C@@H](Cc1ccc(O)cc1)C(=O)NCCN1CCOCC1)c1ccc2c(c1)nc(-c1ccoc1)n2C1CCCCC1 | 3.2 µM | > 13 µM |  |  |  |
| O=C(N[C@@H](Cc1ccc(O)cc1)C(=O)O)c1ccc2c(c1)nc(-c1ccoc1)n2C1CCCCC1 | 0.5 µM | 48 µM |  |  | Activity [7]: Not Active |
| CNc1nc([C@H](Cc2c[nH]c3ccc(O)cc23)NC(=O)c2ccc3c(c2)nc(-c2ccoc2)n3C2CCCCC2)cs1 | 0.5 µM | 3 µM | < 50% | Active |  |
| O=C(O)c1ccc2c(c1)nc(-c1ccoc1)n2C1CCCCC1 | 1.6 µM |  |  |  |  |
| CN1CCN(C(=O)[C@H](Cc2ccc(O)cc2)NC(=O)c2ccc3c(c2)nc(-c2ccoc2)n3C2CCCCC2)CC1 | 11 µM | > 9 µM |  |  |  |
| CC(=O)Nc1nc([C@H](Cc2ccc(O)cc2)NC(=O)c2ccc3c(c2)nc(-c2ccoc2)n3C2CCCCC2)c[nH]1 | 4.2 µM |  | < 50% | Active |  |
| O=C(N[C@@H](Cc1c[nH]c2ccc(O)cc12)c1cscn1)c1ccc2c(c1)nc(-c1ccoc1)n2C1CCCCC1 | 0.3 µM | 1.7 µM | < 50% | Active | logD [1]: 3.8 |
| CC(=O)Nc1nc([C@H](Cc2ccc(O)cc2)NC(=O)c2ccc3c(c2)nc(-c2ccoc2)n3C2CCCCC2)cs1 | 4.8 µM | 2.4 µM | < 50% | Active |  |
| CC(C)[C@H](Cc1ccc(O)cc1)NC(=O)c1ccc2c(c1)nc(-c1ccoc1)n2C1CCCCC1 | 4.3 µM | 3.5 µM |  |  | logD [1]: 3.4 |
| CN(C)c1nc([C@H](Cc2c[nH]c3ccc(O)cc23)NC(=O)c2ccc3c(c2)nc(-c2ccoc2)n3C2CCCCC2)cs1 | 0.9 µM | 3.7 µM | < 50% | Active |  |
| Nc1nc([C@H](Cc2c[nH]c3ccc(O)cc23)NC(=O)c2ccc3c(c2)nc(-c2ccoc2)n3C2CCCCC2)cs1 | 0.19 µM | 5.7 µM | < 50% | Active |  |
| NC(=O)[C@H](Cc1ccc(O)cc1)NC(=O)c1ccc2c(c1)nc(-c1ccoc1)n2C1CCCCC1 | 0.8 µM | 13 µM |  |  | logD [1]: 3.1 |
| CN(C)C(=O)[C@H](Cc1ccc(O)cc1)NC(=O)c1ccc2c(c1)nc(-c1ccoc1)n2C1CCCCC1 | 4.9 µM |  |  |  |  |
| O=C(N[C@@H](Cc1ccc(O)cc1)C(=O)NCc1ccccn1)c1ccc2c(c1)nc(-c1ccoc1)n2C1CCCCC1 | 2.7 µM | 10 µM |  |  |  |
